We go through one compound from ChEMBL document CHEMBL4024748, “Development of Potent Type I Protein Arginine Methyltransferase (PRMT) Inhibitors of Leukemia Cell Proliferation” (J Med Chem, 2017).

Activity calls are given as the source filed them. No cut-off for these calls is given here.

For orientation: IC50 means the concentration needed to halve the response being measured.

Series [1] deals with Histone-lysine N-methyltransferase PRDM9 (Homo sapiens) (UniProt Q9NQV7). The series can be described thus: Inhibition of PRDM9 (unknown origin) at 50 uM incubated for 15 mins followed by substrate addition measured after 60 mins by AlphaLisa method. The method in brief: (§1)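 AlphaLISA. Enzyme and substrate in 1x assay buffer, compound at 1% DMSO final. Enzyme preincubated with compound 15 min at room temperature, then substrate added. Reaction 60 min at room temperature, then bead mix added and incubated 60 min under subdued light before signal read.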
A general note: Bead proximity is the source of the signal in Alpha formats.

For series [2], the system named is KMS-11. The series can be described thus: Cytotoxicity against human KMS11 cells assessed as decrease in cell viability after 96 hrs by Cell-Titer Glo assay. It is filed as functional, cell-based. An outline of the steps: (§2)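 Cells kept at 37°C, 5% CO2, exposed to compound or DMSO control for 96 h. Viability read by CellTiter-Glo luminescence after 2 min shaking to lyse and 10 min at room temperature. Triplicate wells, normalised to control cells. For long-term growth, log-phase seeding densities; cells counted and replated to the starting density with fresh compound on days 4 and 8.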

The target in series [3] is Histone-arginine methyltransferase CARM1 (Homo sapiens, UniProt Q86X55). Kind of series: Inhibition of PRMT4 (unknown origin) incubated for 15 mins followed by substrate addition measured after 60 mins by AlphaLisa method. The method in brief:
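Enzyme preincubated with compound for 15 min at room temperature in 1x assay buffer (final DMSO 1%), then substrate added. The reaction ran for 60 min at room temperature. AlphaLISA bead mix was then added and incubated for 60 min at room temperature in subdued light. The luminescent signal was read and IC50 derived by curve fitting.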

Series [4] has as its system MRC5. Kind of series: Cytotoxicity against human MRC5 cells assessed as decrease in cell viability at 6.25 to 25 uM after 96 hrs by Cell-Titer Glo assay. Format: cell-based. Conditions: mrc5, 96 h. The method in brief:
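Normal HUV-EC-C, MRC-5 and RCTEC cells at 37°C, 5% CO2, given compound or DMSO control for 96 h. Viability by CellTiter-Glo luminescence after 2 min shaking and 10 min at room temperature. Triplicate wells, normalised to control cells.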

For series [5], the system named is MV4-11. The series can be described thus: Upregulation of MNDA mRNA levels in human MV4-11 cells by qRT-PCR analysis. It is filed as functional, cell-based. The method in brief: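 Treated MV4-11 cells analysed by SYBR Green qRT-PCR, with B2M as internal control. Fold change calculated by the ΔΔCt method. Samples run in triplicate and reported as mean ± SD.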

The target of series [6] is Histone-lysine N-methyltransferase PRDM9 (Homo sapiens) (UniProt Q9NQV7). Kind of series: Inhibition of PRDM9 (unknown origin) at 100 uM incubated for 15 mins followed by substrate addition measured after 60 mins by AlphaLisa method. An outline of the steps:
as §1

Series [7] relates to MV4-11. Kind of series: Antiproliferative activity against human MV4-11 cells assessed as decrease in cell viability at 0.1 to 1000 uM by Cell-Titer Glo assay. Format: functional, cell-based. The note with it: TDE = time-dependent effect. The method in brief: as §2
Series [8] deals with U-937. The series can be described thus: Cytotoxicity against human U937 cells assessed as decrease in cell viability after 96 hrs by Cell-Titer Glo assay. Format: functional, cell-based. The method in brief: as §2
Series [9] concerns RS4-11. Kind of series: Cytotoxicity against human RS4:11 cells assessed as decrease in cell viability after 96 hrs by Cell-Titer Glo assay. It is filed as functional, cell-based. The method in brief:
as §2

Series [10] deals with Protein arginine N-methyltransferase 6 (Homo sapiens, UniProt Q96LA8). The series can be described thus: Inhibition of PRMT6 in human MV411 cells assessed as reduction in H3R2me2a levels after 48 hrs by Western blot analysis. It is filed as cell-based. An outline of the steps:
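MV4-11 cells (37°C, 5% CO2) exposed to compound for 48 h across a range of doses. Histone H3R2 asymmetric dimethylation read by western blot. Membranes blocked in 5% milk/PBST, primary antibody overnight at 4°C, then 1:10000 HRP donkey anti-rabbit secondary for 1 h.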
(In general: Immunoblotting shows a protein as a band on a membrane.)

The target in series [11] is Histone acetyltransferase KAT2A (Homo sapiens) (UniProt Q92830). The series can be described thus: Inhibition of GCN5 (unknown origin) at 50 uM incubated for 15 mins followed by substrate addition measured after 60 mins by radioisotope assay.
The target is the same in series [12]. The series can be described thus: Inhibition of GCN5 (unknown origin) at 100 uM incubated for 15 mins followed by substrate addition measured after 60 mins by radioisotope assay.
Series [13] concerns MV4-11. Kind of series: Cell cycle arrest in human MV4-11 cells assessed as accumulation at G1 phase after 72 hrs by propidium iodide staining-based flow cytometry. Format: functional. An outline of the steps: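 MV4-11 cells in 6-well plates with compound or DMSO control, harvested at 72 h. Fixed overnight in 70% ethanol at 4°C, washed with PBS, stained 30 min at room temperature with propidium iodide/RNase buffer, analysed by flow cytometry. Mean ± SD of three replicates.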

In series [14] the target is Protein arginine N-methyltransferase 1 (Rattus norvegicus) (UniProt Q63009). Kind of series: Non-competitive inhibition of rat His-tagged PRMT1 (11 to 353 residues) expressed in Escherichia coli BL21(DE3) in presence of varying concentrations of biotinylated H4 peptide (1 to 21 residues) substrate and fixed [3H]SAM concentration. The method in brief:
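Kinetic mode-of-action study using the radiolabel method with His6-rPRMT1(11–353). IC50 measured at varied peptide substrate or varied SAM concentrations, with the other component fixed. 15 min enzyme–compound preincubation, then 60 min reaction at RT with [3H]-SAM, Flashplate capture and Microbeta counting.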

Histone-lysine N-methyltransferase PRDM9 (Homo sapiens), sequence (Q9NQV7 whole entry): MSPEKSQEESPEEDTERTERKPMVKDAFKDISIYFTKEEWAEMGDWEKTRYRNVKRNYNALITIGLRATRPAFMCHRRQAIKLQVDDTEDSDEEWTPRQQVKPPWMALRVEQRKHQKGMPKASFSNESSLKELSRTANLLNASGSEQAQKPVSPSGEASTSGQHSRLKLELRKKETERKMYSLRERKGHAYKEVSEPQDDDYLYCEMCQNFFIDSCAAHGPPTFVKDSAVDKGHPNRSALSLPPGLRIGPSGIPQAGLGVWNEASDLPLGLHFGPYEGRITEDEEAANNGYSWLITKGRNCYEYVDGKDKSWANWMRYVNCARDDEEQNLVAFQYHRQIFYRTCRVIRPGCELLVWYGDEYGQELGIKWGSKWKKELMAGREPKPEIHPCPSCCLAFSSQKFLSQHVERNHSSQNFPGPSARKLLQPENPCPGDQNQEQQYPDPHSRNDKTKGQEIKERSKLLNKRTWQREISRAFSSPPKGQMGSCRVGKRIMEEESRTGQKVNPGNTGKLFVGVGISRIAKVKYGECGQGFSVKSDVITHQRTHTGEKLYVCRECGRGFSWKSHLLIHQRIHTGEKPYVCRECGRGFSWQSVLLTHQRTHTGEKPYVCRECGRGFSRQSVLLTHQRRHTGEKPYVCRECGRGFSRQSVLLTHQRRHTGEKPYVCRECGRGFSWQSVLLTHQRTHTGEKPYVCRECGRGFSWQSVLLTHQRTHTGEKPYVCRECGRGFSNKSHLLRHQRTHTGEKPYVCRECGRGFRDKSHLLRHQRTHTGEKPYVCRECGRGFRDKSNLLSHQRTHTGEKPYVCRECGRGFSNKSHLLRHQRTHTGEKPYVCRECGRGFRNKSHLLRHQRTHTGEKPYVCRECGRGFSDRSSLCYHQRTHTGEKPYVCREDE
Histone acetyltransferase KAT2A (Homo sapiens), sequence (Q92830 2-837 limits assumed): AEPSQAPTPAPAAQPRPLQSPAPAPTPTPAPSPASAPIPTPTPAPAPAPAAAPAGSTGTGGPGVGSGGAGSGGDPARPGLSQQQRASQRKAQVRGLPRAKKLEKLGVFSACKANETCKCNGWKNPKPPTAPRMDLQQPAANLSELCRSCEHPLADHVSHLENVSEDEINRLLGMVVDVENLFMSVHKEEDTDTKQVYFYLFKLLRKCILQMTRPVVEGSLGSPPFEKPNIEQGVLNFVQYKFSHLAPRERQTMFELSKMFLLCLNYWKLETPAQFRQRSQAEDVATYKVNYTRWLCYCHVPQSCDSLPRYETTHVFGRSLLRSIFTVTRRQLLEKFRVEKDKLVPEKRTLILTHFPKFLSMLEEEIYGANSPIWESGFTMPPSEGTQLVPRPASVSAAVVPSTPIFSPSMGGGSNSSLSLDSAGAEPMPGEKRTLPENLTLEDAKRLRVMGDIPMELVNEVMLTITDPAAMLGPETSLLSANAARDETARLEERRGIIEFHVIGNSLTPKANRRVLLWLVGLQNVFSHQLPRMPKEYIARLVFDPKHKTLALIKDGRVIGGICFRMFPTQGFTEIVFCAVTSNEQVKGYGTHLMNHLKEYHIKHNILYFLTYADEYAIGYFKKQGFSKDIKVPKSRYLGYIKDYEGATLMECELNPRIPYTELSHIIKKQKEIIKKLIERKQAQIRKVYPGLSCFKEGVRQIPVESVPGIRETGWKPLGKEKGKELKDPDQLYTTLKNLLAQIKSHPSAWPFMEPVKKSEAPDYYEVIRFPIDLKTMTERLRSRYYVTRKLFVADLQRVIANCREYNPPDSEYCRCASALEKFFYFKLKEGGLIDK
Protein arginine N-methyltransferase 1 (Rattus norvegicus), sequence (Q63009 whole entry, looked up, the tested form may be a part): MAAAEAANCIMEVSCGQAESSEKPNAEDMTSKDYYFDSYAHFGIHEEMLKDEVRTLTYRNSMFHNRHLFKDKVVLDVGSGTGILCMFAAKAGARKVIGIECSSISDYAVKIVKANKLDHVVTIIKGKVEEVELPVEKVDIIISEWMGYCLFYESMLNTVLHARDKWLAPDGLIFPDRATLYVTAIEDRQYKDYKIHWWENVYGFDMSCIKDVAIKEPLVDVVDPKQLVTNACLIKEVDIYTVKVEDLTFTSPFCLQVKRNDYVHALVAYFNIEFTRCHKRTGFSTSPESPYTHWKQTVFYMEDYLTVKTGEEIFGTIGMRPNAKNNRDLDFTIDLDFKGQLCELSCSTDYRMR
Protein arginine N-methyltransferase 6, sequence (Q96LA8 whole entry, looked up): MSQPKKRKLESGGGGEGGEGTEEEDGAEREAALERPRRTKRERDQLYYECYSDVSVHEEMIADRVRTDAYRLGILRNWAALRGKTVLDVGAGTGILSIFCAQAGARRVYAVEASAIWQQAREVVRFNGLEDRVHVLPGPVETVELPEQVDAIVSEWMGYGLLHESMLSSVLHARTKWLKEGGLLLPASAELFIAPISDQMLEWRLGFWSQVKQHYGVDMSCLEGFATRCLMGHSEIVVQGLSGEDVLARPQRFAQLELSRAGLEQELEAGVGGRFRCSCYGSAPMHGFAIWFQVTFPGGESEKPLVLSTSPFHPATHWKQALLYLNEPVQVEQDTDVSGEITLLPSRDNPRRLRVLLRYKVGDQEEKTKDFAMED
Histone-arginine methyltransferase CARM1, sequence (Q86X55 whole entry): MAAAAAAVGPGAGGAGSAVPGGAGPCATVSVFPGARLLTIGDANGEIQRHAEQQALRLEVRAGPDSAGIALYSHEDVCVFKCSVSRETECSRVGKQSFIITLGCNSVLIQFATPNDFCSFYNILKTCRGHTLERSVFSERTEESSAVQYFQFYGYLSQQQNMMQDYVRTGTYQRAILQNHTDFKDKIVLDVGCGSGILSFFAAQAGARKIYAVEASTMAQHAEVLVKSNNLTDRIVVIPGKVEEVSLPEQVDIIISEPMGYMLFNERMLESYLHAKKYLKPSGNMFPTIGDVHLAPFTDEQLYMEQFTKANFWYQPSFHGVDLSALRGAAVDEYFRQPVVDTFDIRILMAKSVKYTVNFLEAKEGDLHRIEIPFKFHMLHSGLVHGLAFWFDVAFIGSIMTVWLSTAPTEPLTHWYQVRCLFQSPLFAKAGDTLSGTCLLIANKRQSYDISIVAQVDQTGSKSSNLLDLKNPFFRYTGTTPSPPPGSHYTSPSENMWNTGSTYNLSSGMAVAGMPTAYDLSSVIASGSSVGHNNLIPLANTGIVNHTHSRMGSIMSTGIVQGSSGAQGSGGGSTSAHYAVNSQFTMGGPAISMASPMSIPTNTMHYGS

With `CN(CCN)Cc1ccccc1Sc1ccccc1Cl`, the inhibition result in series [1], in [6], in series [11], in series [12] and in [14] was “Active” in each case. The Activity entry is “Dose-dependent effect” in series [2]; “Non-Toxic” in series [4]; “Tde” in series [7]; “Dose-dependent effect” in [8]; “Dose-dependent effect” in series [9]; “Dose-dependent effect” in series [13]. Also, 0.063 µM corresponded to half-maximal inhibition in series [3] (IC50). The outcome in series [5] was Active. Besides, the inhibition entry in series [10] is “Dose-dependent effect”.
